Screens deposited in PubChem BioAssay by several laboratories.
Sampled rows, rich in hits. Any-hit rate of the full collection: about 3.8%.
NPY2 pot ag: potentiators or agonists of human neuropeptide Y receptor Y2. P49146. 0.45% of 220,000 active. activation, % at 3.6 µM. cells expressing NPY-Y2, potentiator/agonist read-out. AID 1359; in the data active = activation above about 27%;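 note: cells stimulated with NPY near EC25 plus isoproterenol at EC100; 0% = vehicle plus submaximal agonist and 100% = vehicle plus saturating agonist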
Target sequence (P49146 whole entry, looked up): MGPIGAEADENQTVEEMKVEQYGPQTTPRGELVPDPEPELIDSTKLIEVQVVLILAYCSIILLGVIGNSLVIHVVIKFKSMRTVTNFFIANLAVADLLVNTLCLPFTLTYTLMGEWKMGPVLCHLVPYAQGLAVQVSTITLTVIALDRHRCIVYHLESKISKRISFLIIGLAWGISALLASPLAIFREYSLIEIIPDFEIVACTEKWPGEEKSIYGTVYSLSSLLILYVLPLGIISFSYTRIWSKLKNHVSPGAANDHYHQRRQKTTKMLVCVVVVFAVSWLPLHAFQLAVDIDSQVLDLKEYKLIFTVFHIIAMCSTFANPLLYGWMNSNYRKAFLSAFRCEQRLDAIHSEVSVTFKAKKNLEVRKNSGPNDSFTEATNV
NPY Y2 blocker: blocks the human neuropeptide Y Y2 receptor | P49146 | NPY-Y2 expressing cells, antagonist mode | inhibition, % at 2.7 µM | 0.99% of 140,000 active | AID 793; in the data active = inhibition above about 17%;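 note: 0% = vehicle with agonist challenge and 100% = reference antagonist with challenge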
NPY1 pot ag: human NPY-Y1 potentiation or agonism, primary screen. P25929. NPY-Y1 expressing cells, potentiator/agonist activation. activation, % at 3.6 µM. 0.37% of 220,000 active; in the data active = activation above about 33%, passing the limit was not always enough;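 note: cells stimulated with NPY at EC10 then isoproterenol at EC100; 0% = low agonist plus stimulus and 100% = saturating agonist plus stimulus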
NPY-Y1 antag: antagonists of human neuropeptide Y receptor Y1 | P25929 | HEK293-CNG Y1 cells, membrane potential fluorescence; NPY at EC95, then isoproterenol | inhibition, % at 3.6 µM | 1% of 200,000 active | AID 1040;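 active = inhibition above the campaign mean inhibition of all tested compounds plus 3 SD, cut at about 20% in these data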;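 note: 0% = DMSO wells given NPY plus isoproterenol and 100% = isoproterenol alone without NPY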
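Test system – HEK293 Y1/CNG channel cell line · Also added – NPY agonist 25 nM, then isoproterenol 1 µM plus Ro 20-1724 25 µM · Compound dosing – one concentration, 3.6 µM, in 0.4% DMSO · Schedule – compound incubation 1 h at room temperature, readout 45 min post-stimulation · Technique – fluorescence, membrane potential probe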
Insulin prom inh: TRM-6 insulin promoter activity inhibition; TRM-6 cells, insulin promoter-eGFP reporter, imaging; reporter expression induced with tamoxifen; inhibition, % at 2 µM; 0.9% of 130,000 active; AID 1273;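 active = inhibition above the mean plus 3 SD, with well images judged a real hit on visual review, cut at about 60% in these data, passing the limit was not always enough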
RAM network inh: yeast RAM network inhibition. inhibition, % at 50 µM. S. cerevisiae dse1pr::URA3 reporter, 5-FOA growth OD615, 2 d; analog-sensitive cbk1-as2 kinase mutant strain. AID 868. 1.8% of 190,000 active;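 active = inhibition above a set limit, 3 SD over mean compound inhibition, cut at about 8.4% in these data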;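 note: 0% = DMSO-only wells with no growth and 100% = 10 µM 1-NA-PP1 full growth; inhibition rescues growth on 5-FOA so higher OD means more RAM inhibition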
Starred values were filed as active, the others as inactive.

`CCOC(=O)C(NC(=O)c1cccc(Cl)c1)(Nc1nnc(C)s1)C(F)(F)F` (centres undefined) gave NPY2 pot ag 21, NPY Y2 blocker 3, NPY1 pot ag 4, NPY-Y1 antag 4, Insulin prom inh 7 and RAM network inh 1.
For CCc1ccc(-c2nc(CN3CCC(C(=O)NCc4ccccc4OC)CC3)c(C)o2)cc1 the results were NPY2 pot ag -17, NPY Y2 blocker 18*, NPY1 pot ag -58, NPY-Y1 antag 21* and RAM network inh 2.
Screening CCOc1cc(/C=C2/C(=O)ON=C2C)ccc1OCc1ccc(F)cc1 returned NPY2 pot ag -4, NPY Y2 blocker 1, NPY1 pot ag -5, NPY-Y1 antag 2, Insulin prom inh 10 and RAM network inh 9.9*.
Screening COc1ccc(C2=C(N)c3ccccc3C2=O)cc1 returned NPY2 pot ag -6, NPY Y2 blocker 1, NPY1 pot ag 3, NPY-Y1 antag 1, Insulin prom inh 71* and RAM network inh 1.
COc1ccc(C)cc1NC(=O)COC(=O)c1c(C)noc1C was read as NPY2 pot ag 0, NPY Y2 blocker 1, NPY1 pot ag -5, NPY-Y1 antag 3, Insulin prom inh 62 and RAM network inh 6.
Screening CCOC(=O)N1CCC(NC(=O)Cn2nc(Cc3ccncc3)c3ccccc3c2=O)CC1 returned NPY2 pot ag 4, NPY Y2 blocker 0, NPY1 pot ag 4, NPY-Y1 antag 7 and RAM network inh 0.
COc1cc(/C=C2\S/C(=N/S(=O)(=O)Cc3ccccc3)NC2=O)c([N+](=O)[O-])cc1OC was read as NPY2 pot ag -6 and NPY1 pot ag -5.
O=C(CSc1nnc(Cc2cccs2)n1Cc1ccco1)Nc1ccc(Cl)cc1Cl was read as NPY2 pot ag -6, NPY Y2 blocker 23*, NPY1 pot ag -20, NPY-Y1 antag 31*, Insulin prom inh -64 and RAM network inh 4.
Screening Oc1ccc(N=Nc2n[nH]c(-c3ccccc3)n2)cc1 returned NPY2 pot ag 11, NPY Y2 blocker 0, NPY1 pot ag 15, NPY-Y1 antag -2, Insulin prom inh 3 and RAM network inh 1.
`Cc1ccc(OCCN2C(=O)C(=O)c3cc(C)ccc32)cc1` gave NPY2 pot ag -24, NPY1 pot ag -18, NPY-Y1 antag 21*, Insulin prom inh -358 and RAM network inh 4.
`CC(=O)Nc1ccc2nc(SCC(=O)N3CCOCC3)sc2c1` gave NPY2 pot ag 3, NPY1 pot ag 0, NPY-Y1 antag 0 and RAM network inh 0.
CC1=NOC(=O)/C1=C/c1ccc2c(c1)OCO2 was read as NPY2 pot ag 5, NPY1 pot ag -2, NPY-Y1 antag 1, Insulin prom inh 17 and RAM network inh -1.
COc1cccc(NC(=O)CSc2nc3c(c(-c4ccco4)c2C#N)CCCC3)c1 was read as NPY2 pot ag 5, NPY Y2 blocker 1, NPY1 pot ag -12, NPY-Y1 antag -7, Insulin prom inh 7 and RAM network inh 9.2*.
COc1ccccc1N1CC(C)(C)C(=O)N(C(=O)c2c(F)cccc2Cl)C1=S was read as NPY2 pot ag 0 and NPY1 pot ag 3.
`COc1ccc(Nc2nc(C)nc3sc4c(c23)CCC4)cc1O` gave NPY2 pot ag 23, NPY1 pot ag 32, NPY-Y1 antag -8, Insulin prom inh 18 and RAM network inh 4.
CC(=O)c1cccc(NC(=O)NC(C)c2ccncc2)c1 (centres undefined) was read as NPY2 pot ag 0, NPY Y2 blocker 0, NPY1 pot ag -4, NPY-Y1 antag 3, Insulin prom inh -130 and RAM network inh 0.
Cc1ccc(NC(=O)CSCC(N)=O)cc1C was read as NPY2 pot ag 9, NPY Y2 blocker 4, NPY1 pot ag 12, NPY-Y1 antag 1, Insulin prom inh 38 and RAM network inh 2.
For Cc1cccc(N2CCN(Cc3nc(-c4ccccc4Cl)oc3C)CC2)n1 the results were NPY2 pot ag -39, NPY1 pot ag -18, NPY-Y1 antag 20* and RAM network inh 1.
Cc1ccccc1-n1nnnc1SCc1csc(-c2ccccc2)n1 was read as NPY2 pot ag -4, NPY Y2 blocker 3, NPY1 pot ag -28, NPY-Y1 antag 6 and RAM network inh 8.7*.
For CCOC(=O)c1c2n(c3ccc(O)cc13)CCCCC2 the results were NPY2 pot ag 12, NPY Y2 blocker 2, NPY1 pot ag 1, NPY-Y1 antag -4, Insulin prom inh 86* and RAM network inh 3.
COc1ccc(C(CC(=O)NCc2ccccc2)Sc2n[nH]c(-c3ccc(Cl)cc3)n2)cc1 (centres undefined) was read as NPY2 pot ag 1, NPY Y2 blocker 0, NPY1 pot ag -9, NPY-Y1 antag 2, Insulin prom inh -15 and RAM network inh 8.7*.
`CCOC(=O)Cn1nnc2c(sc3nc4c(c(-c5ccc(Cl)cc5)c32)CCC4)c1=O` gave NPY2 pot ag -14, NPY Y2 blocker 22*, NPY1 pot ag -23, NPY-Y1 antag 19, Insulin prom inh 12 and RAM network inh 5.
`COc1ccc(NC(=S)N2CCCC2c2ccc(OC)c(OC)c2)cc1` (centres undefined) gave NPY2 pot ag 7, NPY1 pot ag -2, NPY-Y1 antag -4, Insulin prom inh -12 and RAM network inh 9.9*.
CCOC(=O)c1c(NC(C)=O)sc2c(O)c(CN3CCN(CC)CC3)ccc12 was read as NPY2 pot ag -14, NPY Y2 blocker 2, NPY1 pot ag -17, NPY-Y1 antag 5, Insulin prom inh 86* and RAM network inh 0.
For CCOC(=O)Cn1c(=NC(=O)CN2C(=O)CCC2=O)sc2cc(S(N)(=O)=O)ccc21 the results were NPY2 pot ag 4, NPY Y2 blocker 2, NPY1 pot ag 5, NPY-Y1 antag -3, Insulin prom inh -28 and RAM network inh 1.
For COc1ccc([N+](=O)[O-])cc1NC(=O)C(C)OC(=O)c1ccccn1 (centres undefined) the results were NPY2 pot ag 3, NPY1 pot ag -9, NPY-Y1 antag 0 and RAM network inh 2.
Screening Cc1cccc2nc(-c3ccco3)c(Nc3ccccc3)n12 returned NPY2 pot ag 34*, NPY1 pot ag 47*, NPY-Y1 antag -7, Insulin prom inh 7 and RAM network inh 1.
Screening O=C(NCCN1CCN(c2ccccc2)CC1)C1CCN(S(=O)(=O)N2CCOCC2)CC1 returned NPY2 pot ag -8, NPY Y2 blocker -1, NPY1 pot ag 32*, NPY-Y1 antag -2, Insulin prom inh 0 and RAM network inh 1.
